Test results published in ChEMBL document CHEMBL3588803, “Design, synthesis and pharmacology of 1,1-bistrifluoromethylcarbinol derivatives as liver X receptor β-selective agonists” (Bioorg Med Chem Lett, 2015).

How the values were obtained:
[1] = biological target: T1, Oxysterols receptor LXR-beta (Homo sapiens, UniProt P55055); assay: Agonist activity at LXRbeta (unknown origin) expressed in CHOK1 cells incubated for 24 hrs by GAL4-responsive luciferase reporter gene assay; assay type: cell-based, CHO-K1
T1 sequence (P55055 whole entry): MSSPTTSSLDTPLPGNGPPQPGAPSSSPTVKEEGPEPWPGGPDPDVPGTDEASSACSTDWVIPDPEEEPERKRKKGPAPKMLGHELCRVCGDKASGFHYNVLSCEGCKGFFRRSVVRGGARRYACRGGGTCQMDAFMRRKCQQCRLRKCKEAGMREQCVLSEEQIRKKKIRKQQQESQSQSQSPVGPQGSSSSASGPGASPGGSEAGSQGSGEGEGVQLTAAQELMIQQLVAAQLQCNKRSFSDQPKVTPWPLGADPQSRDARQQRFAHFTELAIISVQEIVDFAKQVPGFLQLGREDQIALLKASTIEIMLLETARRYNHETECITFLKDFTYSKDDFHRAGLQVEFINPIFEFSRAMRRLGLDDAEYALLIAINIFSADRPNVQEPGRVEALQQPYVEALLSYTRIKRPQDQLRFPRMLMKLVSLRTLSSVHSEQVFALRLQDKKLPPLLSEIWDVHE
Method in brief: (§1)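 CHO-K1 cells carrying the GAL4-responsive pG5luc reporter and a GAL4-LXR LBD construct were seeded at 20,000 cells/well in HAM-F12 with 10% immobilized fetal bovine serum, penicillin G and streptomycin, at 37 °C and 5% CO2. After 24 h, compound was added at 0.01–30 µM for a further 24 h. Luminescence was read with Bright-Glo substrate. EC50 is the mean of two independent experiments.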

[2] = biological target: T2, Oxysterols receptor LXR-alpha (Homo sapiens) (UniProt Q13133); assay: Agonist activity at LXRalpha (unknown origin) expressed in CHOK1 cells incubated for 24 hrs by GAL4-responsive luciferase reporter gene assay relative to 10 uM T0901317; assay type: cell-based; conditions: CHO-K1
T2 sequence (whole entry): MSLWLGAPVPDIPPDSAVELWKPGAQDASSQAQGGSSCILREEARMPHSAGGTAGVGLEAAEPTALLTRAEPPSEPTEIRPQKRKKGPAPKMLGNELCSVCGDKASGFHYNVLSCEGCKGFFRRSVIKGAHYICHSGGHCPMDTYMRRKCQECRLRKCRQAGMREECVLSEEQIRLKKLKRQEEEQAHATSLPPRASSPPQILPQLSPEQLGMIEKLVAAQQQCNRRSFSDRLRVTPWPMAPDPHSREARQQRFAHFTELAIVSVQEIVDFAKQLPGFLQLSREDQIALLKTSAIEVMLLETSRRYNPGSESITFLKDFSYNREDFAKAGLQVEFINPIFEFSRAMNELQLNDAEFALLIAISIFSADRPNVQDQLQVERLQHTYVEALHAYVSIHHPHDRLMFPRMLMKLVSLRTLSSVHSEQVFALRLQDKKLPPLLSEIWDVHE
Method in brief: (§2)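 The GAL4-LXR LBD luciferase reporter was run in CHO-K1 cells. Cells were seeded at 20,000/well in HAM-F12 with 10% immobilized FBS and antibiotics for 24 h, then exposed to compound at 0.01, 0.1, 1, 10 and 30 µM for 24 h, with a Bright-Glo luminescence read-out. Values are means of two independent experiments.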

[3] = biological target: T3, Oxysterols receptor LXR-alpha (Homo sapiens, UniProt Q13133); assay: Agonist activity at LXRalpha (unknown origin) expressed in CHOK1 cells incubated for 24 hrs by GAL4-responsive luciferase reporter gene assay; assay type: cell-based, CHO-K1; method in brief: as §1
T3 sequence (Q13133 whole entry): T2 sequence (whole entry)

[4] = biological target: T4, Oxysterols receptor LXR-beta (Homo sapiens) (UniProt P55055); assay: Agonist activity at LXRbeta (unknown origin) expressed in CHOK1 cells incubated for 24 hrs by GAL4-responsive luciferase reporter gene assay relative to 10 uM T0901317; assay type: cell-based; conditions: CHO-K1; method in brief: as §2
T4 sequence (whole entry): T1 sequence (P55055 whole entry)

Syrian golden hamster = assay: Drug level in CE-2 chow diet-fed golden Syrian hamster treated with 100 mg/kg, po 3-(4-(4-(1,1,1,3,3,3-Hexafluoro-2-hydroxypropan-2-yl)-2,6-di-n-propylphenoxy)-butyl)-5-(4-(1-methylethoxy)phenyl)-5-methylimidazolidine-2,4-dione assessed as compound formation after 0.5 to 24 hrs by HPLC-LC-MS/MS method; assay type: ADME, organism-based, Mesocricetus auratus; conditions: in vivo
[5] = Clearance in human hepatic microsomes; assay type: ADME; conditions: liver microsomes, read-out: CLH
[6] = Clearance in mouse hepatic microsomes; assay type: ADME; conditions: liver microsomes, read-out: CLH
[7] = Clearance in hamster hepatic microsomes; assay type: ADME; conditions: cricetinae, liver microsomes; read-out: CLH
Hamster [8] = assay: Increase in ABCG5 gene expression in Bio F1B hamster intestine at 10 mg/kg, po; assay type: functional, Cricetinae
Hamster [9] = assay: Hypolipidemic effect in Bio F1B hamster fed with high fat and cholesterol diet assessed as total cholesterol level at 10 mg/kg, po relative to control; assay type: functional, Cricetinae
Hamster [10] = assay: Hypolipidemic effect in Bio F1B hamster fed with high fat and cholesterol diet assessed as LDL-cholesterol level at 10 mg/kg, po relative to control; assay type: functional, Cricetinae
Hamster [11] = assay: Increase in ABCA1 gene expression in Bio F1B hamster intestine at 10 mg/kg, po; assay type: functional, Cricetinae
Hamster [12] = assay: Hypolipidemic effect in Bio F1B hamster fed with high fat and cholesterol diet assessed as lipid-accumulation area in aortic arch at 10 mg/kg, po relative to control; assay type: functional, Cricetinae
Hamster [13] = assay: Effect in lipid profiles in Bio F1B hamster fed with high fat and cholesterol diet assessed as triglyceride level at 10 mg/kg, po relative to control; assay type: organism-based; conditions: cricetinae, in vivo
Hamster [14] = assay: Increase in ABCA1 gene expression in Bio F1B hamster peripheral blood at 10 mg/kg, po; assay type: functional, Cricetinae
Hamster [15] = assay: Hypolipidemic effect in Bio F1B hamster fed with high fat and cholesterol diet assessed as HDL-cholesterol level at 10 mg/kg, po relative to control; assay type: functional, Cricetinae
Hamster [16] = assay: Increase in ABCG8 gene expression in Bio F1B hamster intestine at 10 mg/kg, po; assay type: functional, Cricetinae
[17] = biological target: T1, Oxysterols receptor LXR-beta; assay: Agonist activity at LXRbeta (unknown origin)

Row | SMILES | EC50 [1] [nM] | Emax [2] [%] | EC50 [3] [nM] | Emax [4] [%] | also measured
1 | CCCc1cc(C(O)(C(F)(F)F)C(F)(F)F)cc(CCC)c1OCCCCN1C(=O)NC(C)(c2ccc3c(c2)OCO3)C1=O (centres undefined) | 100 | 89 | 400 | 101 | 
2 | CCCc1cc(C(O)(C(F)(F)F)C(F)(F)F)ccc1OCCCCN1C(=O)NC(CCC)(c2ccc3c(c2)OCO3)C1=O (centres undefined) | 1300 | 42 | 2300 | 72 | 
3 | CCCc1cc(C(O)(C(F)(F)F)C(F)(F)F)cc(CCC)c1OCCCC(=O)O |  |  |  |  | Drug metabolism (Syrian golden hamster): metabolite_detected
4 | O=S(=O)(c1ccccc1)N(CC(F)(F)F)c1ccc(C(O)(C(F)(F)F)C(F)(F)F)cc1 [T091317] |  |  |  |  | fold change (FC) (Hamster [8]): 1.5; Activity (Hamster [9]): 124%; Activity (Hamster [10]): 75%; fold change (FC) (Hamster [11]): 3.4; Activity (Hamster [12]): 40%; Activity (Hamster [13]): 251%; fold change (FC) (Hamster [14]): 1.3; Activity (Hamster [15]): 76%; fold change (FC) (Hamster [16]): 1.4
5 | O=C(O)Cc1cccc(OCCCN(Cc2cccc(C(F)(F)F)c2Cl)CC(c2ccccc2)c2ccccc2)c1 |  |  |  |  | EC50 [17]: 400 nM

Now from value to compound, other results behind:

Row | EC50 [1] [nM] | Emax [2] [%] | EC50 [3] [nM] | Emax [4] [%] | SMILES | also measured
6 | 700 | 72 | 1500 | 172 | CCCc1cc(C(O)(C(F)(F)F)C(F)(F)F)ccc1OCCCCN1C(=O)NC(CC)(c2ccc3c(c2)OCO3)C1=O (centres undefined) | 
7 | 700 | 118 | 600 | 118 | CCCc1cc(C(O)(C(F)(F)F)C(F)(F)F)cc(CCC)c1OCCCCN1C(=O)NC(CC)(c2ccc3c(c2)OCO3)C1=O (centres undefined) | 
8 | 500 | 54 | 1700 | 118 | CCCc1cc(C(O)(C(F)(F)F)C(F)(F)F)ccc1OCCCCN1C(=O)NC(C)(c2ccc3c(c2)OCO3)C1=O (centres undefined) | microsomal CLint [5]: 31 µL/min/mg; microsomal CLint [6]: 73 µL/min/mg; microsomal CLint [7]: 351 µL/min/mg
